Active and inactive are the calls of the source.
Legend:
[1] = target: T1, Probable carboxylesterase 7 (Arabidopsis thaliana) (UniProt Q9ZQ91); assay: Binding affinity to CXE7 in Arabidopsis thaliana leaf extracts at 4 to 20 uM after 1 hr using SDS-PAGE followed by nanoLC-ESI-MS/MS analysis
T1 sequence (whole entry): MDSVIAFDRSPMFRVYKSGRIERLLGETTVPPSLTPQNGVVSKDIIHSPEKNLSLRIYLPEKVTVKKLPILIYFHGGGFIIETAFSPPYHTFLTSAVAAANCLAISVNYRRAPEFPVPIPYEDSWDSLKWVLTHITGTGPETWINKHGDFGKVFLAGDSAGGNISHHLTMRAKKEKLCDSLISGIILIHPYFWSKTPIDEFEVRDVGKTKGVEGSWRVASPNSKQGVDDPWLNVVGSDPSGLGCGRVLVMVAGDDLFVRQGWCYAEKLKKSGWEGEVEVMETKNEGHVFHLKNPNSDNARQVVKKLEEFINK

Arabidopsis thaliana [2] = assay: Binding affinity to POPL in Arabidopsis thaliana leaf extracts at 4 to 20 uM after 1 hr using SDS-PAGE followed by nanoLC-ESI-MS/MS analysis
[3] = target: T2, Probable carboxylesterase 12 (Arabidopsis thaliana) (UniProt Q9SMN0); assay: Binding affinity to CXE12 in Arabidopsis thaliana leaf extracts at 4 to 20 uM after 1 hr using SDS-PAGE followed by nanoLC-ESI-MS/MS analysis
T2 sequence (whole entry): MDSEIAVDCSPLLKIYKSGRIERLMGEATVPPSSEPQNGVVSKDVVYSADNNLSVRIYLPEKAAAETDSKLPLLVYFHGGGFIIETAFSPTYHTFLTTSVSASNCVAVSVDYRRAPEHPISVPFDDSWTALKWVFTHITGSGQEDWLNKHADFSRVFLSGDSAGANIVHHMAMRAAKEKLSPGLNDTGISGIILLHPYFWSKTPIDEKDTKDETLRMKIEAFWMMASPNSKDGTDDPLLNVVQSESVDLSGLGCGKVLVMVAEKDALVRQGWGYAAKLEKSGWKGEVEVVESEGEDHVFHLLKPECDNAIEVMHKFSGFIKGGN

[4] = target: T3, Serine carboxypeptidase-like 48 (Arabidopsis thaliana) (UniProt Q56WF8); assay: Binding affinity to SCPL48 in Arabidopsis thaliana leaf extracts at 4 to 20 uM after 1 hr using SDS-PAGE followed by nanoLC-ESI-MS/MS analysis
T3 sequence (whole entry): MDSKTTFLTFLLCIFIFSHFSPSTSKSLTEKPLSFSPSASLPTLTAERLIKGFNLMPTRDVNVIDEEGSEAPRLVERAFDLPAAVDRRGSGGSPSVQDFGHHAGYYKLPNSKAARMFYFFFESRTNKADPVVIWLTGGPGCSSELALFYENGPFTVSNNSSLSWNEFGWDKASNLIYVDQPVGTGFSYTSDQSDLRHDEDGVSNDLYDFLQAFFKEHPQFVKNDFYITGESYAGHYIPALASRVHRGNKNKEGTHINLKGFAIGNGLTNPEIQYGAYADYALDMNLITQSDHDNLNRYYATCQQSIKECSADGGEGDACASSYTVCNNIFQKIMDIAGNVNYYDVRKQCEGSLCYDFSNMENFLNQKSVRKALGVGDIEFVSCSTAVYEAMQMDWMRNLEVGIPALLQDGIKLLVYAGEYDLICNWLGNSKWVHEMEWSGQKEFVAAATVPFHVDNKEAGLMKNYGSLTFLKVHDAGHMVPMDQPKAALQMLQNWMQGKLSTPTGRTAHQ

[5] = target: T1, Probable carboxylesterase 7 (Arabidopsis thaliana); assay: Binding affinity to CXE7 in Arabidopsis thaliana leaf extracts pre-incubated with 100 uM paraoxon for 30 mins at 5 uM after 1 hr using SDS-PAGE followed by nanoLC-ESI-MS/MS analysis
Procedure, shortened: (§1)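 Extract from 2 g frozen leaves of 4-week-old A. thaliana Col-0, ground, taken up in water, cleared 5 min at 16,000×g. Labeled with 5 µM probe, biotinylated targets pulled down on avidin beads, run on 1D SDS–PAGE and fluorescence-scanned. Bands excised, digested in-gel, and analysed by nanoLC-ESI-MS/MS on LTQ Velos (C18, 5–40% acetonitrile over 90 min, 300 nL/min, positive mode, m/z 400–1600).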

[6] = target: T2, Probable carboxylesterase 12 (Arabidopsis thaliana); assay: Binding affinity to Arabidopsis thaliana CXE12 overexpressed in agroin filtreated Nicotiana benthamiana leaf extracts pre-incubated with 100 uM paraoxon for 30 mins at 2 uM after 1 hr using SDS-PAGE followed by nanoLC-ESI-MS/MS analysis
Procedure, shortened: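 CXE12 cDNA in binary vector, Agrobacterium GV3101 pMP90, co-infiltrated with p19 silencing-suppressor strain into 4-week-old N. benthamiana leaves (p19 alone as control). Leaf extracts preincubated 30 min with 100 µM paraoxon or DMSO, then labeled 1 h with 2 µM probe. Reactions stopped in gel loading buffer, proteins resolved on gels, fluorescence scanning.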

[7] = target: T2, Probable carboxylesterase 12 (Arabidopsis thaliana); assay: Binding affinity to CXE12 in Arabidopsis thaliana leaf extracts pre-incubated with 100 uM paraoxon for 30 mins at 5 uM after 1 hr using SDS-PAGE followed by nanoLC-ESI-MS/MS analysis; procedure, shortened: as §1
[8] = target: T3, Serine carboxypeptidase-like 48 (Arabidopsis thaliana); assay: Binding affinity to SCPL48 in Arabidopsis thaliana leaf extracts pre-incubated with 100 uM paraoxon for 30 mins at 5 uM after 1 hr using SDS-PAGE followed by nanoLC-ESI-MS/MS analysis; procedure, shortened: as §1
Arabidopsis thaliana [9] = assay: Binding affinity to POPL in Arabidopsis thaliana leaf extracts pre-incubated with 100 uM paraoxon for 30 mins at 5 uM after 1 hr using SDS-PAGE followed by nanoLC-ESI-MS/MS analysis; procedure, shortened: as §1

Measured: Activity

C#CCNC(=O)OCCOCCOCCOCCP(=O)(OCC)Oc1ccc([N+](=O)[O-])cc1 (centres undefined)
active: [1] | Arabidopsis thaliana [2] | [3] | [4]

CCOP(=O)(CCOCCOCCOCCOC(=O)NCc1cn(CCCCCNC(=O)CCC(=O)N[C@@H](CCCCNC(=O)CCCCC[C@@H]2SC[C@@H]3NC(=O)N[C@@H]32)C(=O)NCCCCCNC(=O)c2ccc(-c3c4ccc(=[N+](C)C)cc-4oc4cc(N(C)C)ccc34)c(C(=O)[O-])c2)nn1)Oc1ccc([N+](=O)[O-])cc1 (some centres undefined)
active: [5] | [6] | [7] | [8] | Arabidopsis thaliana [9]
